Assay results from ChEMBL document CHEMBL4196069 (Eur J Med Chem, 2018).

Tests used:
PC-3 = assay: Antiproliferative activity against human PC3 cells after 72 hrs by MTT assay; format: functional, cell-based; settings: PC-3, 72 h
Outline: (§1)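 Cells pre-incubated 24 h at 37 °C in humidified 5% CO2, then exposed to compounds for 72 h. MTT (5 mg/mL) was added for 4 h, formazan was dissolved in DMSO, and OD was read at 570 nm. Vehicle control was 0.1% DMSO. IC50 was calculated from inhibition ratios as the mean ± SD of three independent experiments.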

[1] = Selectivity index, ratio of IC50 for human LO2 cells to IC50 for human Bel7402 cells; format: toxicity; settings: LO2 cells versus Bel7402 cells, read-out: Ratio IC50
Outline: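 Selectivity index = IC50(L-O2)/IC50(Bel-7402), both IC50s from the 72 h MTT assay (mean of three independent experiments).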

L02 = assay: Antiproliferative activity against human LO2 cells after 72 hrs by MTT assay; format: cell-based; settings: L02, 72 h; outline: as §1
HL-60 = assay: Antiproliferative activity against human HL60 cells after 72 hrs by MTT assay; format: functional, cell-based; settings: HL-60, 72 h; outline: as §1
Bel7402/5-FU = assay: Antiproliferative activity against human Bel7402/5-FU cells after 72 hrs by MTT assay; format: functional, cell-based; outline: as §1
Bel-7402 = assay: Antiproliferative activity against human Bel7402 cells after 72 hrs by MTT assay; format: functional, cell-based; settings: Bel-7402, 72 h; outline: as §1

SMILES	IC50 (PC-3) [µM]	selectivity ratio [1]	IC50 (L02) [µM]	IC50 (HL-60) [µM]	IC50 (Bel7402/5-FU) [µM]	IC50 (Bel-7402) [µM]
C[C@H]1CCC/C=C/[C@@H]2C[C@H](O)C[C@H]2[C@H](OC(=O)CCCc2ccc(N(CCCl)CCCl)cc2)/C=C/C(=O)O1	1.37	15.3	29.6	12.6	8.35	1.93
COC(=O)[C@H](Cc1ccc(N(CCCl)CCCl)cc1)NC(=O)CCC(=O)O[C@@H]1/C=C/C(=O)O[C@@H](C)CCC/C=C/[C@@H]2C[C@H](O)C[C@H]21	14.5	3.8	5.16	1.52	4.6	1.37
COC(=O)[C@H](Cc1ccc(N(CCCl)CCCl)cc1)NC(=O)CCC(=O)O[C@@H]1C[C@H]2[C@H](O)/C=C/C(=O)O[C@@H](C)CCC/C=C/[C@@H]2C1	17.6	3.1	4.57	14.4	3.05	1.49
O=c1[nH]cc(F)c(=O)[nH]1 [FLUOROURACIL]	23.9	–	–	2.37	> 80	18.5
C[C@H]1CCC/C=C/[C@@H]2C[C@H](OC(=O)c3ccc(N(CCCl)CCCl)cc3)C[C@H]2[C@H](O)/C=C/C(=O)O1	10.6	6.6	9.51	8.25	4.05	1.45
C[C@H]1CCC/C=C/[C@@H]2C[C@H](OC(=O)CCCc3ccc(N(CCCl)CCCl)cc3)C[C@H]2[C@H](O)/C=C/C(=O)O1	6.84	3.2	15.5	34.7	13.8	4.86
C[C@H]1CCC/C=C/[C@@H]2C[C@H](OC(=O)c3ccc(N(CCCl)CCCl)cc3)C[C@H]2[C@H](OC(=O)c2ccc(N(CCCl)CCCl)cc2)/C=C/C(=O)O1	18.5	2.7	17.3	9.31	15.3	6.3
C[C@H]1CCC/C=C/[C@@H]2C[C@H](OC(=O)CCCc3ccc(N(CCCl)CCCl)cc3)C[C@H]2[C@H](OC(=O)CCCc2ccc(N(CCCl)CCCl)cc2)/C=C/C(=O)O1	20.4	2.7	19.5	67.4	15.6	7.25
C[C@H]1CCC/C=C/[C@@H]2C[C@H](O)C[C@H]2[C@H](O)/C=C/C(=O)O1 [BREFELDIN A]	–	–	< 0.001	0.025	0.82	0.024
COC(=O)[C@H](Cc1ccc(N(CCCl)CCCl)cc1)NC(=O)CCC(=O)O[C@@H]1C[C@@H]2[C@H](/C=C/CCC[C@H](C)OC(=O)/C=C/[C@H]2OC(=O)CCC(=O)N[C@@H](Cc2ccc(N(CCCl)CCCl)cc2)C(=O)OC)C1	32.5	6.2	29.9	9.37	7.47	4.85
O=C(O)CCCc1ccc(N(CCCl)CCCl)cc1 [CHLORAMBUCIL]	40.4	–	> 80	11.6	> 80	> 80
COC(=O)[C@H](Cc1ccc(N(CCCl)CCCl)cc1)NC(=O)CCC(=O)O	> 80	1.37	32.9	6.02	> 80	23.9
